# MT1-MMP act inh: blockers of MT1-MMP proenzyme processing, primary screen, HT1080 RFP-PRO-GFP cells, GFP/RFP fluorescence; 360,000 tested, 0.061% active; GFP/RFP ratio fluorescence, overnight; percent of plate control window, DMSO zero; Matrix metalloproteinase-14 (Homo sapiens), P50281; GFP/RFP ratio change, % at 20 µM;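 active = GFP/RFP ratio change of at least 30% with cell ATP level not reduced by more than half and red fluorescence within 50% of control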
#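 Compound: 20 µM single dose, 1% DMSO / System: HT1080 RFP-PRO-GFP cells / Controls: DMSO and RFP-L50D-GFP cell wells / Read-out basis: GFP/RFP fluorescence ratio / Schedule: overnight compound exposure at 37 °C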
# SKN-1 block: suppressors of acrylamide-induced Pgst-4::GFP reporter in worms, primary screen, SKN-1 inhibitor project, whole organism, uHTS, GFP/RFP fluorescence ratio, strain VP596; C. elegans VP596 Pgst-4::GFP/RFP ratio, 24 h; inhibition, % at 21.8 µM; 360,000 tested, 0.49% active;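 active = interference check ratio from 0.5 to 1.5 plus GFP to RFP signal ratio inhibition reaching or exceeding a fixed threshold, cut at about 30% in these data, passing the limit was not always enough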
# DDE Tn7 FP inh: inhibitors of Tn7 peptide binding to fibrin DD(E), primary screen, biochemical, fluorescence polarization, human fibrin, Tn7 probe | Fibrinogen beta chain (Homo sapiens), P02675 | FP displacement of FITC-Tn7 peptide from fibrin DD(E); 0% = median of compound wells per plate | inhibition, % at 8.3 µM | 370,000 tested, 0.13% active | AID 720508, 2013;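 active = inhibition above the mean of compounds falling within the control limits plus 3 SD of them, cut at about 14% in these data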;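 note: 0% = plate median of compound wells and 100% = 10 µM Aha-Tn7 peptide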
# Target sequence (P02675 whole entry, looked up): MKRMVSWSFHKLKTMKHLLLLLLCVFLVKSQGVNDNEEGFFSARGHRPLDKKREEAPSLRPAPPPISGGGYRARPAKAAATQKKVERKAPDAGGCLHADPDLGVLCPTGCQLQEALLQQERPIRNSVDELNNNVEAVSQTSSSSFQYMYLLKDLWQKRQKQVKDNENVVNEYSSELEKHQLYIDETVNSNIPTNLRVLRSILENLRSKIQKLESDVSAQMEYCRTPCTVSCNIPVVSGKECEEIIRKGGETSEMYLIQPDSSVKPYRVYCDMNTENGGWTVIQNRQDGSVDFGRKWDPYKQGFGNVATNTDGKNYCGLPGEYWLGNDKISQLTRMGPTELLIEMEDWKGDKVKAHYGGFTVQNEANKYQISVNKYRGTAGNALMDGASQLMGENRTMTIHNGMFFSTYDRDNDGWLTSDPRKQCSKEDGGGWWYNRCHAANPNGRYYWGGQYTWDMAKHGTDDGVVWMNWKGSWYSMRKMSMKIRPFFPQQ
#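 Test system: human clot-derived fibrin DD(E) complex / Quantity: 2 µM final DD(E) protein / Incubation: 10 min plus 3 h, room temperature / Measured by: fluorescence polarization / Benchmarks: high control of 10 µM Aha-Tn7 peptide / Replicates: singlicate testing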
# Neddylation inh: inhibitors of cullin neddylation, primary screen, biochemical, TR-FRET, uHTS, NAE and Ubc12. NEDD8-conjugating enzyme Ubc12 (Homo sapiens) + NEDD8-activating enzyme E1 regulatory …. calls only at 25 µM. 360,000 tested, 0.58% active; in the data active = inhibition above about 36%
# DDE Tn6 FP inh: inhibitors of Tn6 peptide binding to fibrin DD(E), primary screen, biochemical, fluorescence polarization, human fibrin, Tn6 probe; Fibrinogen beta chain (Homo sapiens), P02675; Fibrin DD(E) TRITC-Tn6 fluorescence polarization displacement; inhibition, % at 8.3 µM; 370,000 tested, 0.21% active;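 active = inhibition above a per-campaign cutoff: mean of compounds within control limits plus 3 SD, cut at about 15% in these data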;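 note: 0% = median of all compound wells on the plate and 100% = blocking peptide control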
# proKLK7 act: proKLK7 zymogen activators, primary screen, biochemical, fluorescence intensity; 370,000 tested, 0.9% active; purified proKLK7, EDANS-DABCYL substrate fluorescence; 100% is mature enzyme control, 0% vehicle; activation, % at 7 µM;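 active = activation above the mean of all tested compounds plus 3 SD, computed per campaign excluding outliers beyond control limits, cut at about 13% in these data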
# KLK7 act conf: proKLK7 zymogen activators, confirmation, biochemical, fluorescence intensity, triplicate; purified proKLK7, EDANS-DABCYL substrate fluorescence; scaled: vehicle 0, mature enzyme 100; activation, % at 7 µM; shares compounds with proKLK7 act; 3,200 tested, 68% active;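 active = activation, as change over the incubation, above the mean of all tested compounds plus 3 SD, cut at about 13% in these data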
# EDANS-DABCYL int: EDANS-DABCYL substrate optical interference, artefact control for kallikrein-7 zymogen activator project, biochemical, fluorescence intensity, high throughput. no enzyme, 4 h; solvent 0%, active enzyme control 100%. 3,200 tested, 80% active. activation, % at 7 µM. shares compounds with proKLK7 act;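 active = activation above the all-compound mean plus 3 SD, ignoring values outside control-based bounds, cut at about 4.8% in these data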;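 note: value is the 4 h activation minus the activation read at time zero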
# * = called active by the depositor; i = inactive; . = no result shown. Compounds with a hit are over-represented: about 2.2% of the library has one in this group of screens.
SMILES,MT1-MMP act inh,SKN-1 block,DDE Tn7 FP inh,Neddylation inh,DDE Tn6 FP inh,proKLK7 act,KLK7 act conf,EDANS-DABCYL int
Nc1ccccc1-c1nc2ccccc2c(=O)o1,3,0,0,.,-2,15*,6,4
CCN(CC)CCOC(=O)c1ccccc1Br,2,-2,4,i,0,0,.,.
COc1cccc(-c2ccc(C#N)c(OC(=O)c3c(Cl)cccc3Cl)n2)c1,8,11,2,.,-9,-5,.,.
CC(C)C1NC(C(=O)O)Cc2c1[nH]c1ccccc21 (stereo not drawn),-3,22,0,.,-1,30*,56*,49*
CC(C)CN1C(=O)C[C@@]2(C(=O)N(C)c3ccc(NC(=O)C(C)(C)C)cc32)C1c1ccccc1 (stereo partly drawn),.,.,2,.,-6,0,.,.
CN1CCN(C(=O)c2ccc(-c3cccs3)s2)CC1,1,-8,6,.,-4,32*,6,5.3*
CNNC(=S)Nc1cccc(C(F)(F)F)c1,0,-1,-6,i,-2,0,.,.
O=C(NCc1ccccc1)c1cnc(-c2ccccn2)nc1C(F)(F)F,-4,-6,4,i,-6,0,.,.
Cc1cc(=O)oc2c(CN3CCC(C)CC3)c(O)c(Cl)cc12,-9,20,3,.,7,70*,65*,66*
O=c1[nH]nc(Cc2ccc(Cl)cc2Cl)c2ccccc12,-4,-2,-4,i,-1,1,.,.
CCOC(=O)c1ccccc1NC1CC(=O)N(c2ccccc2C)C1=O (stereo not drawn),-14,17,11,.,6,193*,169*,161*
O=C(c1ccco1)N1CCN(Cc2cc(=O)oc3cc(O)ccc23)CC1,-9,-4,-2,.,0,90*,57*,68*
COc1ccc(C2C3=C(CCCC3=O)Nc3nc(C(F)(F)F)nn32)cc1OC (stereo not drawn),-1,-23,2,i,3,15*,43*,58*
Cc1cccc(CN2CCc3c([nH]c4ccccc34)C2C(C)(C)C)n1 (stereo not drawn),0,4,11,.,-5,13*,7,12*
CCNC(=S)NNC(=O)c1ccccc1Cl,-1,4,-9,i,-2,0,.,.
Cc1c(CC(=O)N2CCN(C(=O)C3COc4ccccc4O3)CC2)c(=O)oc2cc(O)cc(O)c12 (stereo not drawn),2,12,8,i,8,61*,68*,67*
CC(C)Cn1c(-c2ccc(C#N)cc2)nc2c1c(=O)[nH]c(=O)n2CC(C)C,2,8,-2,.,-4,18*,-9,-11
COc1ccccc1Oc1c(C)oc2c(CN3CCOCC3)c(O)ccc2c1=O,-2,-3,-5,.,6,189*,42*,49*
CC(C)OC(=O)CC(=O)CSc1nc2c(cc1C#N)CCCCCC2,-7,1,6,.,9,18*,70*,77*
CCN(C(=O)c1cc2c(=O)n3ccccc3nc2n1C)C1CCCCC1,-4,30,-1,.,-1,67*,66*,80*
Cc1ccc(-c2nc(=O)[nH]c3ccccc23)cc1,-2,1,-1,i,0,14*,16*,19*
Cc1cc(C)c2c(N)c(C(=O)Nc3ccccc3Br)sc2n1,-4,-7,3,.,-1,179*,124*,56*
O=C(OCC(=O)N1CCCC1=O)c1cc(Cl)ccc1O,1,10,-3,i,0,32*,32*,32*
COc1ccc(N2C(=O)c3[nH]nc(-c4ccccc4)c3C2c2cccc(C(F)(F)F)c2)cc1 (stereo not drawn),.,.,-1,.,2,0,.,.
CC(C)c1ccc(Nc2c([N+](=O)[O-])c(=O)n(C)c3ccccc23)cc1,3,4,-6,i,2,0,.,.
SMILES,MT1-MMP act inh,SKN-1 block,DDE Tn7 FP inh,Neddylation inh,DDE Tn6 FP inh,proKLK7 act,KLK7 act conf,EDANS-DABCYL int
Cc1nn(CC(=O)NCCN2CCOCC2)c(C)c1[N+](=O)[O-],3,2,0,i,8,1,.,.
c1ccc(N2CCN(c3cnccn3)CC2)nc1,4,-3,-6,i,-10,0,.,.
CCOc1ccccc1/C=C/c1nc2ccccc2[nH]c1=O,1,6,-3,.,4,13*,1,-1
N#Cc1nc(-c2ccc(F)cc2)oc1NCCN1CCOCC1,3,6,9,.,-9,7,.,.
COc1ccc(N2CCN(c3nc(Nc4ccc(C)c(F)c4)nc(N4CCCC4)n3)CC2)cc1,0,8,-10,i,8,0,.,.
Cc1cc(C)c(S(=O)(=O)NCCCn2ccnc2)c(C)c1,0,5,5,i,1,0,.,.
CCOC(=O)Cc1c(C)c2c(O)cc(O)cc2oc1=O,5,0,1,.,-2,76*,62*,64*
COc1ccccc1NC(=O)/C(=C\c1cccnc1)NC(=O)c1ccc(C)cc1,-1,6,4,i,0,0,.,.
C=CCc1ccc(OC(=O)NC2CCCCC2)c(OC)c1,0,18,-8,i,2,0,.,.
COC(=O)c1ccc(Cn2c(C)c(C(=O)NCc3cccc([N+](=O)[O-])c3)sc2=O)o1,2,-5,2,i,-5,0,.,.
COC(=O)Cn1c(=O)c2c(n(Cc3ccccc3)c1=O)N/C(=C/c1ccc(Br)cc1)C2=O,-14,-3,1,.,-1,-1,.,.
CNc1cncc(-c2ccc(OC)c(OC)c2)n1,-5,7,-15,i,-2,7,.,.

# Screening results (PubChem BioAssay)
